Screens as filed in PubChem.
This is a sample that favours compounds with a hit; in the whole collection about 0.72% have one here.
mIAP inh – mouse IAP inhibition | inhibition, % at 10 µM | 330,000 tested, 0.2% active | purified mouse IAP, CDP-Star luminescence, 30 min;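 active means inhibition of at least 40% at 10 µM in the primary screen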
bIAP inhibitor – intestinal alkaline phosphatase (bovine) inhibition | 190,000 tested, under 10 active | purified bovine IAP, CDP-star luminescence, 30 min | AID 1019 | inhibition, % at 20 µM;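 active means over 50% inhibition of intestinal alkaline phosphatase at 20 µM in the single-dose screen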
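System: Purified bovine intestinal alkaline phosphatase (IAP) enzyme | Input: IAP diluted 1/65,000,000 in the well | Also added: CDP-star chemiluminescent phosphatase substrate, 30 µM final | Dosing: 20 µM single dose | Times: Enzyme reaction for 30 min at room temperature | Detection: Luminescence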
mIAP act – mouse IAP activation; activation factor at 10 µM; 330,000 tested, 0.24% active; muIAP, CDP-Star luminescence, 30 min; stronger effect = higher value; 1 = vehicle-only enzyme signal, 0 = enzyme-free wells;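 active means activation factor of at least 2 at 20 µM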
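Assay system: mouse IAP enzyme; reagent: chemiluminescent substrate CDP-Star; dosing: test compounds delivered from DMSO solution; schedule: 30 min at room temperature; measured by: luminescence from enzymatic CDP-Star hydrolysis; controls: DMSO-only wells and no-enzyme negative control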
hIAP block – human IAP inhibition. P09923. purified IAP, CDP-Star luminescence, 30 min. inhibition, % at 10 µM. 330,000 tested, 0.12% active;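 active means inhibition reaching a set limit with compound at 10 µM in the primary screen, cut at about 35% in these data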
Target sequence (P09923 whole entry, looked up): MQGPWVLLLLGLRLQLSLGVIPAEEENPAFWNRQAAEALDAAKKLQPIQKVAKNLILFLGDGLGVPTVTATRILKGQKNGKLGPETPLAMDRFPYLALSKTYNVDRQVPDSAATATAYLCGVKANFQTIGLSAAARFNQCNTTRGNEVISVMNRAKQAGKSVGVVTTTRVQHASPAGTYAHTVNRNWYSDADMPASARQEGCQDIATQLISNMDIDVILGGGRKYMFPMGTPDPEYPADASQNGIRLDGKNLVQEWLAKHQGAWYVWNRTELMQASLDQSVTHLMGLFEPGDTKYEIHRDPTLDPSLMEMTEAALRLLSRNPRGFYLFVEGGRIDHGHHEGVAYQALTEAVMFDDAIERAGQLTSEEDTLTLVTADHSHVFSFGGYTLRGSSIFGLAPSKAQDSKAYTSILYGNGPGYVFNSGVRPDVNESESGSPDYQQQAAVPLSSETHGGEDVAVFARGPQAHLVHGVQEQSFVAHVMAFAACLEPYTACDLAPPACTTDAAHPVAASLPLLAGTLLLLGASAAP
bIAP activator – intestinal alkaline phosphatase (bovine) activation; purified bovine IAP, CDP-star luminescence, 30 min; stronger effect = higher value; fold of DMSO-control signal, blank-subtracted; activation factor at 20 µM; 200,000 tested, 0.17% active; AID 1016;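 active means activation factor of 2 or more at 20 µM, a signal rise over negative controls twice the positive control's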
hIAP act – increases human intestinal alkaline phosphatase activity. P09923. purified human IAP, CDP-Star luminescence, 30 min; stronger effect = higher value; 1 = vehicle-only enzyme, 0 = enzyme-free background. activation factor at 10 µM. 330,000 tested, 0.16% active;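 active means activation factor of the enzyme at least 2-fold when tested at 20 µM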
mIAP inh conf – mouse IAP inhibition confirmation | shares compounds with mIAP inh | 11,000 tested, 4.7% active | AID 434971 | inhibition, % at 10 µM | purified mouse IAP, CDP-Star luminescence, 30 min;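 active means inhibition of at least 40% at 10 µM in either of the two replicates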
A number is an active result; i = inactive; nt = no result given.

SMILES	mIAP inh	bIAP inhibitor	mIAP act	hIAP block	bIAP activator	hIAP act	mIAP inh conf
CCCCNC(=O)Nc1ccc2c(c1)N(C)C(=O)c1ccccc1S2	i	nt	2.7	i	nt	i	i
Cc1nc2ccccc2c(=O)n1/N=C/c1ccc(O)c(O)c1O	56.7	nt	i	i	nt	i	80.6
O=C(NC1CCCC1)c1sc(=S)n2c1[nH]c(=O)c1ccccc12	i	i	i	i	i	i	nt
O=C(OCC(=O)N1CCN(c2ccccc2)CC1)c1ccccc1NCCO	i	nt	i	i	nt	i	nt
O=C(NN1C(=O)/C(=C/C=C/c2ccco2)SC1=S)c1ccncc1	77.3	nt	i	i	nt	i	76.6
O=C1/C(=C/c2ccco2)SC(=S)N1CC1CCCO1 (stereo unspecified)	48	nt	i	i	nt	i	54
O=C(Cn1c(CO)nc2ccccc21)Nc1ccccc1Cl	i	i	i	i	i	i	nt
CCOC(=O)CN1C(=O)/C(=C2\SC(=S)N(NC(=O)c3cccnc3)C2=O)c2ccccc21	51.5	nt	i	i	nt	i	52.8
CC(=C\c1ccccc1)/C=C1/SC(=S)N(C(C(=O)O)C(C)C)C1=O (stereo unspecified)	nt	i	nt	nt	i	nt	nt
Cc1ccc(N2C(=O)/C(=C\c3ccco3)SC2=S)cc1	55	i	i	i	i	i	65
Cc1ccccc1N(CC(=O)NC1CCCCC1)C(=O)CCCC(=O)Nc1ccccn1	i	nt	i	i	nt	i	nt
CCOC(=O)N1N=C(c2ccc(OC)cc2)CC1(O)C(F)(F)F (stereo unspecified)	i	i	i	i	i	i	nt
Oc1cc2c(cc1O)C1c3ccc(O)c(O)c3OCC1(O)C2 (stereo unspecified)	73.8	i	i	i	i	i	63.9
CCOC(=O)c1c(C)[nH]c(C)c1S(=O)(=O)N(C)CC(=O)Nc1cccc(C)n1	i	nt	i	i	nt	i	nt
COc1cc(/C=C/C(=O)/C=C(O)/C=C/c2ccc(O)c(OC)c2)ccc1O	61.4	nt	i	nt	nt	nt	53.1
COc1ccc(S(=O)(=O)/N=C2/NC(=O)/C(=C\c3ccco3)S2)cc1	58.4	i	i	i	i	i	64.3
O=C(CSc1nc2ccccc2o1)N/N=C/c1ccc(O)c(O)c1	66.9	nt	i	i	nt	i	74.4
Cc1cccc(NC(=S)NNC(=O)Cc2ccccc2)c1	i	i	i	i	i	i	nt
Cc1ccc(C(=O)CSc2nc(C)cc(=O)[nH]2)cc1	i	i	i	i	i	i	nt
Cc1cc(=O)n2[nH]cc(C(=O)O)c2n1	52.7	i	i	i	i	i	57.9
Cc1ccc(NC(=O)c2cc(-c3ccccc3O)n[nH]2)cc1Cl	i	nt	i	i	nt	i	nt
Cc1cc(C(=O)N/N=C/c2ccc([N+](=O)[O-])o2)c(C)o1	47	nt	i	i	nt	i	68
O=C1CC2(CCCC2)Oc2ccc(F)cc21	i	nt	i	i	nt	i	nt
C[C@H](CO)N1C[C@H](C)[C@@H](CN(C)S(=O)(=O)c2cccs2)Oc2ccc(NC(=O)Nc3ccccc3)cc2C1=O	i	nt	3.21	i	nt	i	i
O=c1oc(/C=C/c2ccco2)nc2sc3c(c12)CCC3	63	i	i	i	i	i	62
SMILES	mIAP inh	bIAP inhibitor	mIAP act	hIAP block	bIAP activator	hIAP act	mIAP inh conf
NN1C(=O)/C(=C\c2ccco2)SC1=S	78.2	nt	i	i	nt	i	86.5
CCC(O)CNC(=O)CCc1nnc(C2(c3ccc(Cl)cc3)CCC2)o1 (stereo unspecified)	i	i	i	i	i	i	nt
S=c1[nH]nc(COc2ccccc2)n1/N=C/C=C/c1ccccc1	i	i	i	i	i	i	nt
Fc1ccc(-c2csc(NC(=S)Nc3ccccc3)n2)cc1	i	nt	i	i	nt	i	nt
CC(=O)c1cccc(NS(=O)(=O)c2ccc(C(=O)Nc3ccccc3)cc2)c1	i	nt	i	i	nt	i	nt
COc1cc(/C=N/n2c(-c3n[nH]c4c3CCC4)n[nH]c2=S)cc(OC)c1O	i	nt	i	i	nt	i	nt
